For one assay, the system named is Pyricularia grisea. Kind of assay: Antifungal activity against Pyricularia grisea assessed as inhibition of germ-tube development by microdilution method. Format: functional, organism-based. In short, it runs like this: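 Pyricularia grisea isolate from infected rice leaves (Thailand), tested in 4% malt extract broth by microdilution. Stock in acetone/malt extract emulsified with 0.2% Tween 80, diluted 2-fold; final range 200–0.78 μg/mL. Inoculum 10⁴ CFU conidia per well. Incubated 16 h at room temperature, stopped with lactophenol blue. Germ-tube size measured by pixel counts of 10 conidia per well. EC50/EC90 by probit; MIC is the first concentration giving total inhibition.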
On the technique in general: Dilution methods test growth across graded concentrations, often in twofold steps.

A further assay relates to Cladosporium herbarum. As to the kind of experiment: Antifungal activity against Cladosporium herbarum assessed as inhibition zone in mycelial layer assessed per spot by TLC bioautography assay. Format: functional. The method in brief:
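TLC bioautography with Cladosporium herbarum strain VIAM-MA1511 as the mycelial layer. Compounds were applied as a dilution series from 100 to 25 μg/spot, and plates were held 3 days. The MIC was the first amount in the series that gave a homogeneous inhibition zone in the mycelial layer.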

The results in this text go back to ChEMBL document CHEMBL1146454, “Antifungal 3-butylisocoumarins from Asteraceae-Anthemideae” (J Nat Prod, 2004).

SMILES strings stand for the structures. In brackets after ≈: the same amount, converted by molar mass. Activity calls are given as the source filed them. The rule behind the calls is not given here.

What is called EC50 is the concentration that produces a half-maximal response. In the case of `CC[C@@H]1O[C@H]1c1cc2ccccc2c(=O)o1`, in the assay with Pyricularia grisea, the EC50 is 93 µg/mL (≈ 430 µM) and the MIC is greater than 200 µg/mL. The MIC in the assay with Cladosporium herbarum turned out to be 25 µg.
With `CC(O)C#Cc1cc2ccccc2c(=O)o1` (centres undefined), in the assay on Pyricularia grisea, the half-maximal effective concentration (EC50) is 0.9 µg/mL (≈ 4.2 µM) and the MIC is 50 µg/mL (≈ 233 µM). The MIC with Cladosporium herbarum amounted to 100 µg.
Taken in the same sequence, the figures for `CCCC(Br)(Br)c1cc2ccccc2c(=O)o1` were 22 µg/mL (≈ 61.1 µM), greater than 200 µg/mL and 50 µg.
A word on the EC90: it is the point of the concentration-response curve where the effect stands at 90%. With `CC/C=C/c1cc2ccccc2c(=O)o1`, in the assay on Pyricularia grisea, the EC50 stood at 11 µg/mL (≈ 54.9 µM), the EC90 was 19 µg/mL (≈ 94.9 µM) and the MIC stood at 25 µg/mL (≈ 125 µM). Besides, the MIC with Cladosporium herbarum came out at 100 µg.
`CC/C=C/c1cc2c(O)cccc2c(=O)o1` [ARTEMIDINOL]: in the assay with Pyricularia grisea, the EC50 is 12 µg/mL (≈ 55.5 µM), the EC90 amounted to 32 µg/mL (≈ 148 µM) and the MIC is 50 µg/mL (≈ 231 µM). For the same molecule, the MIC in the assay on Cladosporium herbarum is greater than 100 µg.
As to `CCCC(O)c1cc2ccccc2c(=O)o1` (centres undefined), in the assay with Pyricularia grisea, the EC50 came to 37 µg/mL (≈ 170 µM), the EC90 was determined as 83 µg/mL (≈ 380 µM) and the MIC was 100 µg/mL (≈ 458 µM). In the assay with Cladosporium herbarum, the MIC is 100 µg.
Take `CO/N=C(/C(=O)OC)c1ccccc1COc1ccccc1C` [KRESOXIM-METHYL]: in the assay with Pyricularia grisea, the EC50 turned out to be 0.003 µg/mL (≈ 0.00957 µM) and the MIC was greater than 200 µg/mL.
For `CC#CCc1cc2cccc(O)c2c(=O)o1`, in the assay on Pyricularia grisea, the EC50 was 2 µg/mL (≈ 9.34 µM), the 90% effect concentration (EC90) amounted to 102 µg/mL (≈ 476 µM) and the MIC stood at 100 µg/mL (≈ 467 µM). In addition, in the assay with Cladosporium herbarum, the outcome was inactive.
On to `CC/C=C/c1cc2cccc(O)c2c(=O)o1`, for which, in the assay on Pyricularia grisea, the EC50 stood at 4 µg/mL (≈ 18.5 µM), the EC90 amounted to 19 µg/mL (≈ 87.9 µM) and the MIC came out at 25 µg/mL (≈ 116 µM). Further, the MIC with Cladosporium herbarum is greater than 100 µg.
For the molecule `CC[C@H](O)Cc1cc2ccccc2c(=O)o1`, in the assay on Pyricularia grisea, the EC50 was determined as 25 µg/mL (≈ 115 µM) and the MIC was greater than 200 µg/mL. In addition, in the assay with Cladosporium herbarum, the MIC was found to be 100 µg.
For the molecule `O=c1occc2ccccc12` [ISOCOUMARIN], in the assay on Pyricularia grisea, the concentration giving a half-maximal response (EC50) is 83 µg/mL (≈ 568 µM) and the MIC is greater than 200 µg/mL.
Consider `CC(C)CC(=O)OCC#CCc1cc2ccccc2c(=O)o1` [CAPILLARIN ISOVALERATE], for which, in the assay with Pyricularia grisea, the EC50 stood at 5 µg/mL (≈ 16.8 µM), the 90% effect concentration (EC90) was 13 µg/mL (≈ 43.6 µM) and the MIC is 25 µg/mL (≈ 83.8 µM). Besides, in the assay with Cladosporium herbarum, the outcome was inactive.
As for `CCC(Br)C(Br)c1cc2ccccc2c(=O)o1` (centres undefined), in the assay with Cladosporium herbarum, the MIC was 100 µg.
As for `CCC#Cc1cc2ccccc2c(=O)o1` [CORFIN], in the assay on Pyricularia grisea, the concentration for a half-maximal effect (EC50) turned out to be 3 µg/mL (≈ 15.1 µM), the EC90 is 99 µg/mL (≈ 499 µM) and the MIC worked out at 100 µg/mL (≈ 504 µM). Besides, the MIC with Cladosporium herbarum was greater than 100 µg.
`C[C@@H](O)/C=C/c1cc2ccccc2c(=O)o1`: in the assay with Pyricularia grisea, the EC50 came out at 140 µg/mL (≈ 647 µM), the EC90 came to 292 µg/mL (≈ 1350 µM) and the MIC was greater than 200 µg/mL. Further, in the assay on Cladosporium herbarum, the MIC is 100 µg.
As for `CCCCNC(=O)n1c(NC(=O)OC)nc2ccccc21` [BENOMYL], in the assay on Pyricularia grisea, the EC50 was 0.06 µg/mL (≈ 0.207 µM) and the MIC turned out to be 200 µg/mL (≈ 689 µM). Further, in the assay on Cladosporium herbarum, the MIC was less than 25 µg.
In the case of `CC(=O)/C=C/c1cc2ccccc2c(=O)o1`, in the assay on Pyricularia grisea, the EC50 worked out at 5 µg/mL (≈ 23.3 µM), the EC90 amounted to 21 µg/mL (≈ 98 µM) and the MIC worked out at 25 µg/mL (≈ 117 µM). Besides, the MIC in the assay with Cladosporium herbarum is less than 25 µg.
Regarding `CC[C@H](Cc1cc2ccccc2c(=O)o1)OC`, in the assay on Pyricularia grisea, the outcome was inactive. In the assay on Cladosporium herbarum, the MIC was greater than 100 µg.
As to `CN(CC[C@H](N)CC(=O)N[C@H]1C=C[C@H](n2ccc(N)nc2=O)O[C@@H]1C(=O)O)C(=N)N` [BLASTICIDIN_S], in the assay with Pyricularia grisea, the EC50 was determined as 13 µg/mL (≈ 30.8 µM) and the MIC is greater than 200 µg/mL.
Take `CC[C@@H](O)[C@H](O)c1cc2ccccc2c(=O)o1` (relative stereo): the outcome in the assay with Pyricularia grisea was inactive.
Take `CCCC(Br)c1cc2ccccc2c(=O)o1` (centres undefined): in the assay on Pyricularia grisea, the concentration giving a half-maximal response (EC50) stood at 35 µg/mL (≈ 124 µM), the EC90 worked out at 96 µg/mL (≈ 341 µM) and the MIC is 100 µg/mL (≈ 356 µM). For the same molecule, the MIC with Cladosporium herbarum came out at 25 µg.
In the case of `CC#CCc1cc2ccccc2c(=O)o1` [CAPILLARIN], in the assay with Pyricularia grisea, the 50% effective concentration (EC50) was 37 µg/mL (≈ 187 µM), the EC90 amounted to 92 µg/mL (≈ 464 µM) and the MIC came out at 100 µg/mL (≈ 504 µM). In addition, in the assay on Cladosporium herbarum, the result was inactive.
Turning to `C=C/C=C/c1cc2ccccc2c(=O)o1`, in the assay with Pyricularia grisea, the EC50 is 14 µg/mL (≈ 70.6 µM), the 90% effect concentration (EC90) is 45 µg/mL (≈ 227 µM) and the MIC was 50 µg/mL (≈ 252 µM). The MIC in the assay on Cladosporium herbarum stood at 25 µg.
For `CC[C@H]1O[C@@H]1c1cc2ccccc2c(=O)o1` (racemic), the outcome in the assay with Pyricularia grisea was inactive. Further, in the assay with Cladosporium herbarum, the MIC amounted to 50 µg.
In the case of `CCCCc1cc2ccccc2c(=O)o1` [DIHYDROARTEMIDIN], in the assay on Pyricularia grisea, the EC50 came to 10 µg/mL (≈ 49.4 µM), the EC90 was found to be 40 µg/mL (≈ 198 µM) and the MIC stood at 50 µg/mL (≈ 247 µM). Besides, in the assay with Cladosporium herbarum, the MIC was 100 µg.
On to `COc1cc(O)c2c(c1)C[C@@H](C)OC2=O`, for which, in the assay on Pyricularia grisea, the EC50 amounted to 47 µg/mL (≈ 226 µM), the EC90 was determined as 106 µg/mL (≈ 509 µM) and the MIC worked out at 200 µg/mL (≈ 961 µM). For the same molecule, the MIC in the assay with Cladosporium herbarum is 25 µg.
Take `COC1=CC(=O)C[C@@H](C)[C@]12Oc1c(Cl)c(OC)cc(OC)c1C2=O` [GRISEOFULVIN]: in the assay with Pyricularia grisea, the EC50 amounted to 4 µg/mL (≈ 11.3 µM) and the MIC was greater than 200 µg/mL.
Turning to `CC[C@H](O)[C@H](O)c1cc2ccccc2c(=O)o1` (relative stereo), the outcome with Pyricularia grisea was inactive.
Consider `CC/C=C(\Br)c1cc2ccccc2c(=O)o1`, for which, in the assay on Pyricularia grisea, the EC50 stood at 2 µg/mL (≈ 7.17 µM), the EC90 stood at 9 µg/mL (≈ 32.2 µM) and the MIC was determined as 12 µg/mL (≈ 43 µM). In addition, the MIC with Cladosporium herbarum was less than 25 µg.
Taken in the same sequence, the figures for `CC(=O)OC(C)/C=C/c1cc2ccccc2c(=O)o1` (centres undefined) were 8 µg/mL (≈ 31 µM), 30 µg/mL (≈ 116 µM), 50 µg/mL (≈ 194 µM) and 50 µg.
